pIC50: −log10 of the molar value. The source made the active and inactive calls. The rule behind the calls is not given here.
Legend:
[1] = Cytotoxicity against human NCI-H441 cells assessed as decrease in cell viability after 48 hrs by Alamar blue assay; assay type: functional, cell-based; conditions: NCI-H441, 48 h
[2] = test system: NCI-H1299; assay: Induction of apoptosis in human NCI-H1299 cells assessed as increase in cleaved caspase 3 level after 24 hrs by immunofluorescence based confocal microscopy; assay type: functional, cell-based
Method in brief: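 H1299 cells treated 24 hrs with compound (5 or 20 μM) or DMSO, then immunostained for active caspase 3 and imaged by confocal microscopy. Apoptotic fraction was calculated as cells expressing active caspase over total cells; n=3, s.d.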

[3] = test system: NCI-H1299; assay: Induction of apoptosis in human NCI-H1299 cells assessed as increase in cleaved PARP level at 3 to 10 uM after 24 hrs by Western blot analysis; assay type: functional, cell-based
Method in brief: (§1)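 H1299 cells treated 24 hrs with compound (3, 5, 10 or 20 μM) or DMSO. Lysates were probed by western blot for apoptotic markers: cleaved caspase 3, cleaved lamin A and cleaved PARP.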

[4] = test system: NCI-H1299; assay: Induction of apoptosis in human NCI-H1299 cells assessed as apoptotic cells at 3 uM after 48 hrs by annexin V-phycoerythrin/7-AAD staining based flow cytometry (reference value: 4%); assay type: functional
[5] = Cytotoxicity against human A549 cells assessed as decrease in cell viability after 48 hrs by Alamar blue assay; assay type: functional, cell-based; conditions: A549, 48 h
[6] = Cytotoxicity against human IMR90 cells assessed as decrease in cell viability after 48 hrs by Alamar blue assay; assay type: toxicity, cell-based, IMR-90
[7] = test system: NCI-H1299; assay: Induction of autophagy in human NCI-H1299 cells assessed as increase in p62/SQSTM1 level at 3 to 10 uM after 24 hr by Western blot analysis; assay type: functional, cell-based
Method in brief: (§2)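 H1299 cells incubated 24 hrs with compound (3, 5, 10 or 20 μM) or DMSO. LC3 (LC3II band) and p62/SQSTM1 were detected by western blot.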

[8] = Drug localization in lysosomes of human NCI-H1299 cells at 10 uM after 1 hr by mitotracker green FM/lysotracker red DND-99 staining based confocal microscopy; assay type: ADME, cell-based, Lysosome; conditions: nci-h1299, 1 h
Method in brief: (§3)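 Live H1299 cells exposed to compound for 1 hr, then co-stained with MitoTracker Green FM (mitochondria) and LysoTracker Red DND-99 (lysosomes). Localization was read by live confocal microscopy using the β-carboline's intrinsic fluorescence (Ex/Em 358/461 nm), compared against the organelle stains.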

[9] = Upregulation of PUMA expression in human NCI-H1299 cells assessed as after 24 hrs by Western blot analysis; assay type: functional, cell-based
Method in brief: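 PUMA protein measured by western blot in H1299 cells after 24 hrs with compound (3, 5, 10 or 20 μM) or DMSO.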

[10] = test system: NCI-H1299; assay: Induction of autophagy in human NCI-H1299 cells assessed as increase in LC3-2 level after 24 hr by Western blot analysis; assay type: functional, cell-based; method in brief: as §2
[11] = Cytotoxicity against human NCI-H1993 cells assessed as decrease in cell viability after 48 hrs by Alamar blue assay; assay type: functional, cell-based; conditions: NCI-H1993, 48 h
[12] = Cytotoxicity against human NCI-H2009 cells assessed as decrease in cell viability after 48 hrs by Alamar blue assay; assay type: functional, cell-based; conditions: NCI-H2009, 48 h
[13] = test system: NCI-H1299; assay: Induction of autophagy in human NCI-H1299 cells transfected with GFP-LC3 assessed as increase in LC3-2 level at 3 to 10 uM after 24 hr by DAPI staining based immunofluorescence assay; assay type: functional, cell-based
[14] = test system: NCI-H1299; assay: Induction of apoptosis in human NCI-H1299 cells assessed as increase in cleaved lamin A level at 3 to 10 uM after 24 hrs by Western blot analysis; assay type: functional, cell-based; method in brief: as §1
[15] = test system: NCI-H1299; assay: Induction of apoptosis in human NCI-H1299 cells assessed as increase in cleaved caspase 3 level after 24 hrs by Western blot analysis; assay type: functional, cell-based; method in brief: as §1
[16] = Cytotoxicity against human NCI-H1373 cells assessed as decrease in cell viability after 48 hrs by Alamar blue assay; assay type: functional, cell-based; conditions: NCI-H1373, 48 h
[17] = Cytotoxicity against human NCI-H1299 cells assessed as decrease in cell viability after 48 hrs by Alamar blue assay; assay type: functional, cell-based; conditions: NCI-H1299, 48 h
[18] = Drug localization in lysosomes of human NCI-H1299 cells at 20 uM after 1 hr by mitotracker green FM/lysotracker red DND-99 staining based confocal microscopy; assay type: ADME, cell-based, Lysosome; conditions: nci-h1299, 1 h; method in brief: as §3
[19] = test system: NCI-H1299; assay: Induction of autophagy in human NCI-H1299 cells transfected with GFP-LC3 assessed as increase in LC3-2 level at 20 uM after 24 hr by DAPI staining based immunofluorescence assay; assay type: functional, cell-based
Method in brief: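 H1299 cells transiently transfected with GFP-LC3, then treated 24 hrs with compound (3–20 μM) or DMSO. GFP-LC3 puncta were imaged by confocal microscopy and counted per cell; n=30 cells, s.d.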

[20] = test system: NCI-H1299; assay: Induction of apoptosis in human NCI-H1299 cells assessed as apoptotic cells at 15 uM after 48 hrs by annexin V-phycoerythrin/7-AAD staining based flow cytometry (reference value: 4%); assay type: functional

SMILES	pIC50 [1]	Activity [2]	Activity [3]	Activity [4] [%]	pIC50 [5]	IC50 at 48 h [6] [µM]	Activity [7]	Drug uptake [8]	Activity [9]	Activity [10]	pIC50 [11]	pIC50 [12]	Activity [13]	Activity [14]	Activity [15]	pIC50 [16]	pIC50 [17]	Drug uptake [18]	Activity [19]	Activity [20] [%]
CN(CCNCc1nccc2c1[nH]c1ccccc12)CCNCc1nccc2c1[nH]c1ccccc12	6.15	Dose-dependent effect	Active	97	5.54	5.6	Active	Active	Dose-dependent effect	Dose-dependent effect	5.92	5.85	Active	Active	Dose-dependent effect	5.48	5.80			
CN(CCN)CCNCc1nccc2c1[nH]c1ccccc12	5.37				4.69	12.9					5.03	5.05				4.88	4.82	Active	Active	11
O[C@]12C=C(c3nccc4c3[nH]c3ccccc34)[C@@H]3CCN(CCCC/C=C\CC1)C[C@@]31C[C@@H]3/C=C\CCCCN3[C@H]12 [MANZAMINE A]	5.96				5.64	6.8					5.41	5.80	Active			5.68	5.82			

— ChEMBL document CHEMBL3853347, “PUMA-dependent apoptosis in NSCLC cancer cells by a dimeric β-carboline” (Bioorg Med Chem Lett, 2016)
